Holding throughout (type): cell-based
The target of experiment [1] is T1, Sodium channel protein type 9 subunit alpha (Homo sapiens, UniProt Q15858). Put plainly: Inhibition of human Nav1.7 expressed in HEK293 cells assessed as inward peak current by ion-works quattro patch clamp electrophysiology method. Background: In patch-clamp work, channel activity is measured electrically.
Experiment [2] addresses T2, Sodium channel protein type 5 subunit alpha (Homo sapiens, UniProt Q14524). Put plainly: Inhibition of human Nav1.5 expressed in HEK293 cells assessed as inward peak current by ion-works quattro patch clamp electrophysiology method. In outline:
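Stable HEK293 line expressing human NaV1.5, recorded by population patch clamp on the IonWorks Quattro.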

The target of experiment [3] is T1, Sodium channel protein type 9 subunit alpha. Kind of experiment: Inhibition of human Nav1.7 expressed in HEK293 cells by whole cell patch clamp electrophysiology method.
The target of experiment [4] is T2, Sodium channel protein type 5 subunit alpha. Kind of experiment: Inhibition of human Nav1.5 expressed in HEK293 cells by whole cell patch clamp electrophysiology method. The essentials: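 Stable HEK293 line expressing human NaV1.5, recorded on the PatchXpress 7000A. Percent inhibition versus concentration was pooled from at least 10 cells, with two to three points per concentration. The pooled set was fitted with a four-parameter Hill equation to give a single IC50 curve.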

Positions of bridges follow the written chain, without caps; N, C: chain ends. Non-standard residues stand in square brackets, D forms with d. Residues, ends and D or L forms follow the SMILES beside them. Ala(indol-2-yl) = N[C@@H](Cc1cc2ccccc2[nH]1)C(=O)O

T2 sequence (Q14524 whole entry): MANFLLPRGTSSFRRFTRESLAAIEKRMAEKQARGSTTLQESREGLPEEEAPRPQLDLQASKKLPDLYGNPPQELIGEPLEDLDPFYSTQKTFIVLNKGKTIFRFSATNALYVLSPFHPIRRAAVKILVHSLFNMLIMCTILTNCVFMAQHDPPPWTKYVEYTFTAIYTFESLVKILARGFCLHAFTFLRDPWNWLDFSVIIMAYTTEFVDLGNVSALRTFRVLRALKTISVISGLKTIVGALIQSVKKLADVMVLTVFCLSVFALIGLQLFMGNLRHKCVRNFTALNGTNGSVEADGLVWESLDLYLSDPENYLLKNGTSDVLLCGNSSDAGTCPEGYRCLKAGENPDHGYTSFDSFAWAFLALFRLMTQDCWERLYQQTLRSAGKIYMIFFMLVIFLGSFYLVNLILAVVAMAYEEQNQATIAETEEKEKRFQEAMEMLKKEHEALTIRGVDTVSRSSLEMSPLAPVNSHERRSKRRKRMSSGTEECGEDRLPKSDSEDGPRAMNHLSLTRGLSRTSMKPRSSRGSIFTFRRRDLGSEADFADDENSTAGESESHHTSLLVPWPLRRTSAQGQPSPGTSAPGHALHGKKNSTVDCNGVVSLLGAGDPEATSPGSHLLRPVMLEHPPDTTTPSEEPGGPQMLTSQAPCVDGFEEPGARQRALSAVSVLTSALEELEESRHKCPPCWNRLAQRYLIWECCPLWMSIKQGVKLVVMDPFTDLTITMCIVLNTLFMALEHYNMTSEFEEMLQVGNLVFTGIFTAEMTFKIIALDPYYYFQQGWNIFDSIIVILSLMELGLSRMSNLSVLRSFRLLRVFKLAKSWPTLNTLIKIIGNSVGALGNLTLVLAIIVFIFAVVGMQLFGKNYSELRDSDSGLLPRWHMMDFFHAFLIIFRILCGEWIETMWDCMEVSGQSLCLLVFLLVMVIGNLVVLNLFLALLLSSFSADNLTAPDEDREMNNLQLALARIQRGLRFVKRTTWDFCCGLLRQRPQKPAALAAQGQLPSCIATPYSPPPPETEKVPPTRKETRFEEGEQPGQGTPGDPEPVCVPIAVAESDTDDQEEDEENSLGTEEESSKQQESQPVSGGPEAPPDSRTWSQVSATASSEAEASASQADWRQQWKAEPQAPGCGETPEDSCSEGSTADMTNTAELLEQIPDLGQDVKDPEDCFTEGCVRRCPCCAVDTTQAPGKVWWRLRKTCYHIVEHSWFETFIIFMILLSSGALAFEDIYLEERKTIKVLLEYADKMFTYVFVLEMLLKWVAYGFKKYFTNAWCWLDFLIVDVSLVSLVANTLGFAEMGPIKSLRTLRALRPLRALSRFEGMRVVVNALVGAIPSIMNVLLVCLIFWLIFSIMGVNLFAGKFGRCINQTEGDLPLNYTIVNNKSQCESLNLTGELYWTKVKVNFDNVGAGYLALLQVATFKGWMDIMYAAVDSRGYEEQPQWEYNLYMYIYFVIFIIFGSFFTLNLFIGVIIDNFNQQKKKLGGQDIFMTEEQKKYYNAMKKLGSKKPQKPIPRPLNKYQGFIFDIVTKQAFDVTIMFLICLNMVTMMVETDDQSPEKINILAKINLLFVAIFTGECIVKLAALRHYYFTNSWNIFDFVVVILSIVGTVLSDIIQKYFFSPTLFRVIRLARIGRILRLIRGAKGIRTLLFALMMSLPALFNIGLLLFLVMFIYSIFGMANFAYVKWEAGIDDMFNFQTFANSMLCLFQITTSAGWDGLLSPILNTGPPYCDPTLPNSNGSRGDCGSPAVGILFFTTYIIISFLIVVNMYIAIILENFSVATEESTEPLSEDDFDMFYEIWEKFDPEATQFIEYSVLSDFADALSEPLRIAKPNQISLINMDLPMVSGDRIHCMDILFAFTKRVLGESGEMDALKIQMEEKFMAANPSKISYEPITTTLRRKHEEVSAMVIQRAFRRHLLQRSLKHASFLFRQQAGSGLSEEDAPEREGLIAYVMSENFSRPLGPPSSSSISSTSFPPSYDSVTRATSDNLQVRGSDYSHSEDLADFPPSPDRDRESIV
T1 sequence (Q15858 whole entry): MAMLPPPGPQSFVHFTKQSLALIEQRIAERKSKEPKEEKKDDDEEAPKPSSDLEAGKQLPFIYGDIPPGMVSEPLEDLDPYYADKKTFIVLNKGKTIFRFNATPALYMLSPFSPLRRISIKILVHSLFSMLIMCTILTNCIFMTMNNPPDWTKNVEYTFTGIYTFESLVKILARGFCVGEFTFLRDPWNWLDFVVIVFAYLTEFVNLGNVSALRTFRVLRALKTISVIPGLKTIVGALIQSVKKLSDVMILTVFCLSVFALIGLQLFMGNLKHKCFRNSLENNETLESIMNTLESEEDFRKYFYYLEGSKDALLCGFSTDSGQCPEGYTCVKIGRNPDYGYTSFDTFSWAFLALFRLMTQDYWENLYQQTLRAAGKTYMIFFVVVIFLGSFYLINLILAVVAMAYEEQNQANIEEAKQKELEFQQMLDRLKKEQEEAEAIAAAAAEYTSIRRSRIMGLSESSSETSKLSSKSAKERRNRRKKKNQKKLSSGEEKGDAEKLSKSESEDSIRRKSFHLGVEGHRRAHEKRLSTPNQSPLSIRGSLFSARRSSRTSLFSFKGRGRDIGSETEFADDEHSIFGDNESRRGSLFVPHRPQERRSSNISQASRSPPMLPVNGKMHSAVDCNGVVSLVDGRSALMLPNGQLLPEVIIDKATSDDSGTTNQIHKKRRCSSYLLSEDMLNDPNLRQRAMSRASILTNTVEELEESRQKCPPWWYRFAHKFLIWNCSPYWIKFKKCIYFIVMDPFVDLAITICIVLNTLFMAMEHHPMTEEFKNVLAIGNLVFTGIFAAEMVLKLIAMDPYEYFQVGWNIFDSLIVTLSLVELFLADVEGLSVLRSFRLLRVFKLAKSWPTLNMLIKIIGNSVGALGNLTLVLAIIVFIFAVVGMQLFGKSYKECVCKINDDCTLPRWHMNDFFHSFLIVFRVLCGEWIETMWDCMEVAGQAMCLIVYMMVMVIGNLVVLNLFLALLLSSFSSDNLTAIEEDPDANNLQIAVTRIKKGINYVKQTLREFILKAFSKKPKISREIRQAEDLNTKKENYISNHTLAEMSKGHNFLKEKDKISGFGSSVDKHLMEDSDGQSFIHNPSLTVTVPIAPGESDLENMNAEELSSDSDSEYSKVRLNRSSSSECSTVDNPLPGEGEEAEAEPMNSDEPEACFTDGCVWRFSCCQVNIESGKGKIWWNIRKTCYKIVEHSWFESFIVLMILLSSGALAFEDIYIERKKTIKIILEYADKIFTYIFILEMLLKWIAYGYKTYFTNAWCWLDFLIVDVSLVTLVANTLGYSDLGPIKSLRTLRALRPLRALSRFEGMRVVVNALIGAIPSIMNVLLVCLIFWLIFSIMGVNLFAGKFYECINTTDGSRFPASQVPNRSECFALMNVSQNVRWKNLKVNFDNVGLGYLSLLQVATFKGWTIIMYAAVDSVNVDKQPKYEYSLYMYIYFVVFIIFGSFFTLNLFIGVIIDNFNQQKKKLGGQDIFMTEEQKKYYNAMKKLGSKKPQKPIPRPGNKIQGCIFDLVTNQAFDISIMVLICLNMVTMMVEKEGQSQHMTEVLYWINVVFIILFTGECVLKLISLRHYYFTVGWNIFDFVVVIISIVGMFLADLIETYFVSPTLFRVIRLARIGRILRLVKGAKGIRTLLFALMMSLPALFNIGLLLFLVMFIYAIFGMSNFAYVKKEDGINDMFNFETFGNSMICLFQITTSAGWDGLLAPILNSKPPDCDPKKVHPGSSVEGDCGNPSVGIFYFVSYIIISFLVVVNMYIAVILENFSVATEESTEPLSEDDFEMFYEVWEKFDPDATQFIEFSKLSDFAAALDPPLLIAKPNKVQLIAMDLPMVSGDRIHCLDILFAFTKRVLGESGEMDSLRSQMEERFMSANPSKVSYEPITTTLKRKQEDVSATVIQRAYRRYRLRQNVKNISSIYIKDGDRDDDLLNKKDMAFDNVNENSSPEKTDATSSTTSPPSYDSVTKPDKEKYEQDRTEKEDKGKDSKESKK

In the case of `CC[C@H](C)[C@@H]1NC(=O)[C@@H]2CSSC[C@@H]3NC(=O)[C@H](C(C)C)NC(=O)[C@H](CC(C)C)NC(=O)[C@H](CC(N)=O)NC(=O)[C@@H]4CCCN4C(=O)[C@H](CCCCN)NC(=O)[C@H](CSSC[C@H](NC(=O)[C@@H](N)CC(=O)O)C(=O)N[C@@H](CC(C)C)C(=O)NCC(=O)N[C@@H](Cc4ccccc4)C(=O)N[C@@H](CCSC)C(=O)N[C@@H](CCCNC(=N)N)C(=O)N[C@@H](CCCCN)C(=O)N2)NC(=O)[C@H](CSSC[C@@H](C(=O)N[C@@H](CCCCN)C(=O)N[C@@H](Cc2ccc(O)cc2)C(=O)N[C@H](C(=O)N[C@@H](Cc2ccccc2)C(N)=O)C(C)C)NC(=O)[C@H](Cc2c[nH]c4ccccc24)NC(=O)[C@H](CCCCN)NC(=O)[C@H](Cc2cnc[nH]2)NC(=O)[C@H]([C@@H](C)O)NC(=O)[C@H](CCCNC(=N)N)NC(=O)[C@H](CO)NC3=O)NC(=O)[C@H](CCCCN)NC(=O)[C@H](CC(=O)O)NC(=O)[C@H](CC(N)=O)NC(=O)[C@H](CC(=O)O)NC(=O)[C@@H]2CCCN2C1=O` (H-DCLGFMRKCIPDNDKCCKPNLVCSRTHKWCKYVF-NH2; disulfide 2-17, 9-23, 16-30), the IC50 was 360 nM in experiment [1], > 5000 nM in experiment [2], 1.6 nM in experiment [3] and 15900 nM in experiment [4].

As to `CC[C@H](C)[C@@H]1NC(=O)[C@@H]2CSSC[C@@H]3NC(=O)[C@H](C(C)C)NC(=O)[C@H](CC(C)C)NC(=O)[C@H](CC(N)=O)NC(=O)[C@@H]4CCCN4C(=O)[C@H](Cc4cc5ccccc5[nH]4)NC(=O)[C@H](CSSC[C@H](NC(=O)[C@@H](N)CC(=O)O)C(=O)N[C@@H](CC(C)C)C(=O)NCC(=O)N[C@@H](Cc4ccccc4)C(=O)N[C@@H](CCSC)C(=O)N[C@@H](CCCNC(=N)N)C(=O)N[C@@H](CCCCN)C(=O)N2)NC(=O)[C@H](CSSC[C@@H](C(=O)N[C@@H](CCCCN)C(=O)N[C@@H](Cc2ccc(O)cc2)C(=O)N[C@H](C(=O)N[C@@H](Cc2ccccc2)C(N)=O)C(C)C)NC(=O)[C@H](Cc2c[nH]c4ccccc24)NC(=O)[C@H](CCCCN)NC(=O)[C@H](Cc2cnc[nH]2)NC(=O)[C@H]([C@@H](C)O)NC(=O)[C@H](CCCNC(=N)N)NC(=O)[C@H](CO)NC3=O)NC(=O)[C@H](CCCCN)NC(=O)[C@H](CC(=O)O)NC(=O)[C@H](CC(N)=O)NC(=O)[C@H](CC(=O)O)NC(=O)[C@@H]2CCCN2C1=O` (H-DCLGFMRKCIPDNDKCC[Ala(indol-2-yl)]PNLVCSRTHKWCKYVF-NH2; disulfide 2-17, 9-23, 16-30), the 50% inhibitory concentration (IC50) is 180 nM in experiment [1], > 5000 nM in experiment [2], 18 nM in experiment [3] and > 10000 nM in experiment [4].

On to `CC[C@H](C)[C@@H]1NC(=O)[C@@H]2CSSC[C@@H]3NC(=O)[C@H](C(C)C)NC(=O)[C@H](CC(C)C)NC(=O)[C@H](CC(N)=O)NC(=O)[C@@H]4CCCN4C(=O)[C@H](CCC(=O)O)NC(=O)[C@H](CSSC[C@H](NC(=O)[C@@H](N)CC(=O)O)C(=O)N[C@@H](CC(C)C)C(=O)NCC(=O)N[C@@H](Cc4ccccc4)C(=O)N[C@@H](CCSC)C(=O)N[C@@H](CCCNC(=N)N)C(=O)N[C@@H](CCCCN)C(=O)N2)NC(=O)[C@H](CSSC[C@@H](C(=O)N[C@@H](CCCCN)C(=O)N[C@@H](Cc2ccc(O)cc2)C(=O)N[C@H](C(=O)N[C@@H](Cc2ccccc2)C(N)=O)C(C)C)NC(=O)[C@H](Cc2c[nH]c4ccccc24)NC(=O)[C@H](CCCCN)NC(=O)[C@H](Cc2cnc[nH]2)NC(=O)[C@H]([C@@H](C)O)NC(=O)[C@H](CCCNC(=N)N)NC(=O)[C@H](CO)NC3=O)NC(=O)[C@H](CCCCN)NC(=O)[C@H](CC(=O)O)NC(=O)[C@H](CC(N)=O)NC(=O)[C@H](CC(=O)O)NC(=O)[C@@H]2CCCN2C1=O` (H-DCLGFMRKCIPDNDKCCEPNLVCSRTHKWCKYVF-NH2; disulfide 2-17, 9-23, 16-30), for which the concentration for half-maximal inhibition (IC50) was > 5000 nM in experiment [2], 17 nM in experiment [3] and > 10000 nM in experiment [4].

In the case of `CC[C@H](C)[C@@H]1NC(=O)[C@@H]2CSSC[C@@H]3NC(=O)[C@H](C(C)C)NC(=O)[C@H](CC(C)C)NC(=O)[C@H](CC(N)=O)NC(=O)[C@H](CCCCN)NC(=O)[C@H](CCCNC(=N)N)NC(=O)[C@H](CSSC[C@H](NC(=O)[C@@H](N)CC(=O)O)C(=O)N[C@@H](CC(C)C)C(=O)NCC(=O)N[C@@H](Cc4ccccc4)C(=O)N[C@@H](CCSC)C(=O)N[C@@H](CCCNC(=N)N)C(=O)N[C@@H](CCCCN)C(=O)N2)NC(=O)[C@H](CSSC[C@@H](C(=O)N[C@@H](CCCCN)C(=O)N[C@@H](Cc2ccc(O)cc2)C(=O)N[C@H](C(=O)N[C@@H](Cc2ccccc2)C(N)=O)C(C)C)NC(=O)[C@H](Cc2c[nH]c4ccccc24)NC(=O)[C@H](CCCCN)NC(=O)[C@H](Cc2cnc[nH]2)NC(=O)[C@H]([C@@H](C)O)NC(=O)[C@H](CCCNC(=N)N)NC(=O)[C@H](CO)NC3=O)NC(=O)[C@H](CCCCN)NC(=O)[C@H](CC(=O)O)NC(=O)[C@H](CC(N)=O)NC(=O)[C@H](CC(=O)O)NC(=O)[C@@H]2CCCN2C1=O` (H-DCLGFMRKCIPDNDKCCRKNLVCSRTHKWCKYVF-NH2; disulfide 2-17, 9-23, 16-30), the figures for the half-inhibitory concentration (IC50) in experiment [2], in experiment [3] and in experiment [4] were > 5000 nM, 2.3 nM and > 10000 nM, respectively.

For the molecule `CSCC[C@@H]1NC(=O)[C@H](Cc2ccccc2)NC(=O)CNC(=O)[C@H](CC(C)C)NC(=O)[C@@H](NC(=O)[C@@H](N)CC(=O)O)CSSC[C@@H]2NC(=O)[C@@H]3CSSC[C@@H](C(=O)N[C@@H](CCCCN)C(=O)N[C@@H](Cc4ccc(O)cc4)C(=O)N[C@H](C(=O)N[C@@H](Cc4ccccc4)C(N)=O)C(C)C)NC(=O)[C@H](Cc4c[nH]c5ccccc45)NC(=O)[C@H](CCCCN)NC(=O)[C@H](Cc4cnc[nH]4)NC(=O)[C@H]([C@@H](C)O)NC(=O)[C@H](CCCNC(=N)N)NC(=O)[C@H](CO)NC(=O)[C@H](CSSC[C@H](NC(=O)[C@H](CCCCN)NC(=O)[C@H](CCCNC(=N)N)NC1=O)C(=O)N[C@@H](CC(=O)O)C(=O)N1CCC[C@H]1C(=O)N[C@@H](CC(=O)O)C(=O)N[C@@H](CC(N)=O)C(=O)N[C@@H](CC(=O)O)C(=O)N[C@@H](CCCCN)C(=O)N3)NC(=O)[C@H](C(C)C)NC(=O)[C@H](CC(C)C)NC(=O)[C@H](CC(N)=O)NC(=O)[C@@H]1CCCN1C(=O)[C@H](CCCNC(=N)N)NC2=O` (H-DCLGFMRKCDPDNDKCCRPNLVCSRTHKWCKYVF-NH2; disulfide 2-17, 9-23, 16-30), the values for the IC50 in experiment [2], in experiment [3] and in experiment [4] were > 5000 nM, 4 nM and > 10000 nM, respectively.

On to `CC[C@H](C)[C@@H]1NC(=O)[C@@H]2CSSC[C@@H]3NC(=O)[C@H](C(C)C)NC(=O)[C@H](CC(C)C)NC(=O)[C@H](CC(N)=O)NC(=O)[C@@H]4CCCN4C(=O)[C@H](CCCNC(=N)N)NC(=O)[C@H](CSSC[C@H](NC(=O)[C@@H](N)CC(=O)O)C(=O)N[C@@H](CC(C)C)C(=O)NCC(=O)N[C@@H](Cc4ccccc4)C(=O)N[C@@H](CCSC)C(=O)N[C@@H](CCCNC(=N)N)C(=O)N[C@@H](CCCCN)C(=O)N2)NC(=O)[C@H](CSSC[C@@H](C(=O)N[C@@H](CCCCN)C(=O)N[C@@H](Cc2ccc(O)cc2)C(=O)N[C@H](C(=O)N[C@@H](Cc2ccccc2)C(N)=O)C(C)C)NC(=O)[C@H](Cc2c[nH]c4ccccc24)NC(=O)[C@H](CCCCN)NC(=O)[C@H](Cc2cnc[nH]2)NC(=O)[C@H]([C@@H](C)O)NC(=O)[C@H](CCCNC(=N)N)NC(=O)[C@H](CO)NC3=O)NC(=O)[C@H](CCCCN)NC(=O)[C@H](CC(=O)O)NC(=O)[C@H](CC(N)=O)NC(=O)[C@H](CC(=O)O)NC(=O)[C@H](CCC(=O)O)NC1=O` (H-DCLGFMRKCIEDNDKCCRPNLVCSRTHKWCKYVF-NH2; disulfide 2-17, 9-23, 16-30), for which the 50% inhibitory concentration (IC50) is > 5000 nM in experiment [2], 2.5 nM in experiment [3] and > 10000 nM in experiment [4].

As to `CSCC[C@@H]1NC(=O)[C@H](Cc2ccccc2)NC(=O)CNC(=O)[C@H](CC(C)C)NC(=O)[C@@H](NC(=O)[C@@H](N)CC(=O)O)CSSC[C@@H]2NC(=O)[C@@H]3CSSC[C@@H](C(=O)N[C@@H](CCCCN)C(=O)N[C@@H](Cc4ccc(O)cc4)C(=O)N[C@H](C(=O)N[C@@H](Cc4ccccc4)C(N)=O)C(C)C)NC(=O)[C@H](Cc4c[nH]c5ccccc45)NC(=O)[C@H](CCCCN)NC(=O)[C@H](Cc4cnc[nH]4)NC(=O)[C@H]([C@@H](C)O)NC(=O)[C@H](CCCNC(=N)N)NC(=O)[C@H](CO)NC(=O)[C@H](CSSC[C@H](NC(=O)[C@H](CCCCN)NC(=O)[C@H](CCCNC(=N)N)NC1=O)C(=O)N[C@@H](CCC(=O)O)C(=O)N1CCC[C@H]1C(=O)N[C@@H](CC(=O)O)C(=O)N[C@@H](CC(N)=O)C(=O)N[C@@H](CC(=O)O)C(=O)N[C@@H](CCCCN)C(=O)N3)NC(=O)[C@H](C(C)C)NC(=O)[C@H](CC(C)C)NC(=O)[C@H](CC(N)=O)NC(=O)[C@@H]1CCCN1C(=O)[C@H](CCCNC(=N)N)NC2=O` (H-DCLGFMRKCEPDNDKCCRPNLVCSRTHKWCKYVF-NH2; disulfide 2-17, 9-23, 16-30), the IC50 in experiment [2] was > 5000 nM; in experiment [3] it was 2.1 nM; in experiment [4] it was > 10000 nM.

Broadly, the IC50 is the concentration needed to halve the response being measured.

(Values after ChEMBL document CHEMBL3797186, “Single Residue Substitutions That Confer Voltage-Gated Sodium Ion Channel Subtype Selectivity in the NaV1.7 Inhibitory Peptide GpTx-1” (J Med Chem, 2016).)
